Reference: ChEMBL document CHEMBL3286162, “Synthesis and anticancer activity of novel quinoline-docetaxel analogues” (Bioorg Med Chem Lett, 2014)
pIC50: −log10 of the molar value.

Columns and labels:
A2780 [1] = assay: Antiproliferative against multidrug-resistant human A2780 cells after 72 hrs by MTT assay; assay type: functional, cell-based; details: A2780, 72 h
In short: (§1)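 MTT cytotoxicity assay with 72 h continuous exposure of cells to test compounds, run alongside docetaxel as positive control. The panel comprised four parental human cancer lines (HeLa, A549, A2780, MCF-7) and two drug-resistant sublines (A2780-MDR, MCF-7-MDR).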

A2780 [2] = assay: Antiproliferative against human A2780 cells after 72 hrs by MTT assay; assay type: functional, cell-based; details: A2780, 72 h; in short: as §1
A549 [3] = assay: Antiproliferative against human A549 cells after 72 hrs by MTT assay; assay type: functional, cell-based; details: A549, 72 h; in short: as §1
MCF7 [4] = assay: Antiproliferative against multidrug-resistant human MCF7 cells after 72 hrs by MTT assay; assay type: functional, cell-based; details: MCF7, 72 h; in short: as §1
HeLa [5] = assay: Antiproliferative against human HeLa cells after 72 hrs by MTT assay; assay type: functional, cell-based; in short: as §1
MCF7 [6] = assay: Antiproliferative against human MCF7 cells after 72 hrs by MTT assay; assay type: functional, cell-based; details: MCF7, 72 h; in short: as §1
MCF7 [7] = assay: Ratio of docetaxel IC50 to compound IC50 for human MCF7 cells after 72 hrs by MTT assay; assay type: functional
MCF7 [8] = assay: Ratio of docetaxel IC50 to compound IC50 for multidrug-resistant human MCF7 cells after 72 hrs by MTT assay; assay type: functional
A549 [9] = assay: Ratio of docetaxel IC50 to compound IC50 for human A549 cells after 72 hrs by MTT assay; assay type: functional
A2780 [10] = assay: Ratio of docetaxel IC50 to compound IC50 for human A2780 cells after 72 hrs by MTT assay; assay type: functional
HeLa [11] = assay: Ratio of docetaxel IC50 to compound IC50 for human HeLa cells after 72 hrs by MTT assay; assay type: functional

Compound	pIC50 (A2780 [1])	pIC50 (A2780 [2])	pIC50 (A549 [3])	pIC50 (MCF7 [4])	pIC50 (HeLa [5])	pIC50 (MCF7 [6])	Ratio IC50 (MCF7 [7])	Ratio IC50 (MCF7 [8])	Ratio IC50 (A549 [9])	Ratio IC50 (A2780 [10])	Ratio IC50 (HeLa [11])
CC(=O)O[C@@]12CO[C@@H]1C[C@H](O)[C@@]1(C)C(=O)[C@H](O)C3=C(C)[C@@H](OC(=O)[C@H](OC(=O)c4ccc5ccccc5n4)[C@@H](NC(=O)OC(C)(C)C)c4ccccc4)C[C@@](O)([C@@H](OC(=O)c4ccccc4)[C@H]21)C3(C)C	7.48	7.46	7.42	8.03	7.51	7.58	–	–	–	–	–
CC(=O)O[C@@]12CO[C@@H]1C[C@H](O)[C@@]1(C)C(=O)[C@H](O)C3=C(C)[C@@H](OC(=O)[C@H](OC(=O)c4cnc5ccccc5c4)[C@@H](NC(=O)OC(C)(C)C)c4ccccc4)C[C@@](O)([C@@H](OC(=O)c4ccccc4)[C@H]21)C3(C)C	7.46	7.35	7.39	7.44	7.39	7.75	2	–	–	–	–
CC(=O)O[C@@]12CO[C@@H]1C[C@H](O)[C@@]1(C)C(=O)[C@H](O)C3=C(C)[C@@H](OC(=O)[C@H](OC(=O)c4ccc5ncccc5c4)[C@@H](NC(=O)OC(C)(C)C)c4ccccc4)C[C@@](O)([C@@H](OC(=O)c4ccccc4)[C@H]21)C3(C)C	7.52	7.64	7.41	8.06	7.46	7.51	–	20	–	–	–
CC(=O)O[C@@]12CO[C@@H]1C[C@H](O)[C@@]1(C)C(=O)[C@H](O)C3=C(C)[C@@H](OC(=O)[C@H](OC(=O)c4nccc5ccccc45)[C@@H](NC(=O)OC(C)(C)C)c4ccccc4)C[C@@](O)([C@@H](OC(=O)c4ccccc4)[C@H]21)C3(C)C	7.91	7.31	7.55	7.75	7.48	7.77	–	–	–	–	–
COc1cc(C(=O)O[C@@H](C(=O)O[C@H]2C[C@@]3(O)[C@@H](OC(=O)c4ccccc4)[C@@H]4[C@]5(OC(C)=O)CO[C@@H]5C[C@H](O)[C@@]4(C)C(=O)[C@H](O)C(=C2C)C3(C)C)[C@@H](NC(=O)OC(C)(C)C)c2ccccc2)nc2ccccc12	7.36	7.48	7.48	7.59	7.41	7.89	2	–	–	–	–
CC(=O)O[C@@]12CO[C@@H]1C[C@H](O)[C@@]1(C)C(=O)[C@H](O)C3=C(C)[C@@H](OC(=O)[C@H](OC(=O)c4cc(-c5ccccc5)nc5ccccc45)[C@@H](NC(=O)OC(C)(C)C)c4ccccc4)C[C@@](O)([C@@H](OC(=O)c4ccccc4)[C@H]21)C3(C)C	7.49	7.38	7.80	7.55	7.71	7.40	–	–	2	–	–
CC(=O)O[C@@]12CO[C@@H]1C[C@H](O)[C@@]1(C)C(=O)[C@H](O)C3=C(C)[C@@H](OC(=O)[C@H](OC(=O)c4cn(C5CC5)c5cc(Cl)c(F)cc5c4=O)[C@@H](NC(=O)OC(C)(C)C)c4ccccc4)C[C@@](O)([C@@H](OC(=O)c4ccccc4)[C@H]21)C3(C)C	7.53	7.34	7.41	7.67	7.49	7.38	–	–	–	–	–
CC(=O)O[C@H]1C(=O)[C@@]2(C)[C@H]([C@H](OC(=O)c3ccccc3)[C@]3(O)C[C@H](OC(=O)[C@H](OC(=O)c4ccc5ccccc5n4)[C@@H](NC(=O)OC(C)(C)C)c4ccccc4)C(C)=C1C3(C)C)[C@]1(OC(C)=O)CO[C@@H]1C[C@@H]2O	7.53	7.34	7.57	7.62	7.70	7.43	–	–	–	–	–
CC(=O)O[C@H]1C(=O)[C@@]2(C)[C@H]([C@H](OC(=O)c3ccccc3)[C@]3(O)C[C@H](OC(=O)[C@H](OC(=O)c4cnc5ccccc5c4)[C@@H](NC(=O)OC(C)(C)C)c4ccccc4)C(C)=C1C3(C)C)[C@]1(OC(C)=O)CO[C@@H]1C[C@@H]2O	7.54	7.47	7.39	7.42	7.44	7.36	–	–	–	–	–
CC(=O)O[C@H]1C(=O)[C@@]2(C)[C@H]([C@H](OC(=O)c3ccccc3)[C@]3(O)C[C@H](OC(=O)[C@H](OC(=O)c4ccc5ncccc5c4)[C@@H](NC(=O)OC(C)(C)C)c4ccccc4)C(C)=C1C3(C)C)[C@]1(OC(C)=O)CO[C@@H]1C[C@@H]2O	7.45	7.79	7.55	7.45	7.73	7.53	–	–	–	2	–
CC(=O)O[C@H]1C(=O)[C@@]2(C)[C@H]([C@H](OC(=O)c3ccccc3)[C@]3(O)C[C@H](OC(=O)[C@H](OC(=O)c4nccc5ccccc45)[C@@H](NC(=O)OC(C)(C)C)c4ccccc4)C(C)=C1C3(C)C)[C@]1(OC(C)=O)CO[C@@H]1C[C@@H]2O	7.73	7.77	7.45	7.34	7.39	7.58	–	–	–	2	–
COc1cc(C(=O)O[C@@H](C(=O)O[C@H]2C[C@@]3(O)[C@@H](OC(=O)c4ccccc4)[C@@H]4[C@]5(OC(C)=O)CO[C@@H]5C[C@H](O)[C@@]4(C)C(=O)[C@H](OC(C)=O)C(=C2C)C3(C)C)[C@@H](NC(=O)OC(C)(C)C)c2ccccc2)nc2ccccc12	7.67	7.52	7.49	7.74	7.46	7.32	–	–	–	–	–
CC(=O)O[C@H]1C(=O)[C@@]2(C)[C@H]([C@H](OC(=O)c3ccccc3)[C@]3(O)C[C@H](OC(=O)[C@H](OC(=O)c4cc(-c5ccccc5)nc5ccccc45)[C@@H](NC(=O)OC(C)(C)C)c4ccccc4)C(C)=C1C3(C)C)[C@]1(OC(C)=O)CO[C@@H]1C[C@@H]2O	7.30	7.55	7.37	7.74	7.93	7.50	–	–	–	–	5
CC(=O)O[C@H]1C(=O)[C@@]2(C)[C@H]([C@H](OC(=O)c3ccccc3)[C@]3(O)C[C@H](OC(=O)[C@H](OC(=O)c4cn(C5CC5)c5cc(Cl)c(F)cc5c4=O)[C@@H](NC(=O)OC(C)(C)C)c4ccccc4)C(C)=C1C3(C)C)[C@]1(OC(C)=O)CO[C@@H]1C[C@@H]2O	7.46	7.40	7.54	7.41	7.60	7.52	–	–	–	–	–
CC(=O)O[C@@]12CO[C@@H]1C[C@H](O)[C@@]1(C)C(=O)[C@H](O)C3=C(C)[C@@H](OC(=O)[C@H](O)[C@@H](NC(=O)OC(C)(C)C)c4ccccc4)C[C@@](O)([C@@H](OC(=O)c4ccccc4)[C@H]21)C3(C)C [DOCETAXEL]	6.90	7.48	7.45	6.74	7.30	7.41	–	–	–	–	–
